According to ChEMBL document CHEMBL1123325, “Isomer-dependent cytostatic activity of bis(1-aziridinyl)cyclophosphazenes” (1986):

What was measured:
Format in all cases: functional
[1] = system: L1210; assay: In vitro inhibition dose (cytostatic activity) in L1210 mouse leukemia cells
[2] = system: L5178Y; assay: In vitro lowest active dose (LAD) in L5178Y mouse lymphoma cells
[3] = system: L1210; assay: Tested in vivo for 50% lethal dose in L1210 mouse leukemia cells
[4] = system: Mus musculus; assay: Compound was tested for percent median survival time of drug-treated mice over that of untreated control mice at dose of 800 mg/kg
How it was run: (§1)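 10^5 L1210 leukemia cells from in vitro suspension culture were injected into male (BALB/c × DBA/2)F1 (CDF1) mice as intraperitoneal leukemia. Dosing began 24 h later, with 5 mice per dose and 10 untreated controls. Survival times were recorded. The value is the median survival time of treated mice as a percent of untreated controls (T/C%), with 60-day long-term survivors noted.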

[5] = system: Mus musculus; assay: Compound was tested for percent median survival time of drug-treated mice over that of untreated control mice at dose of 400 mg/kg; how it was run: as §1
[6] = system: Mus musculus; assay: Compound was tested for percent median survival time of drug-treated mice over that of untreated control mice at dose of 600 mg/kg; how it was run: as §1
[7] = system: Mus musculus; assay: Tested for percent median survival time of drug-treated mice over that of untreated control mice at dose of 200 mg/kg; how it was run: as §1
[8] = system: Mus musculus; assay: Compound was tested for percent median survival time of drug-treated mice over that of untreated control mice at dose of 35 mg/kg; how it was run: as §1
[9] = system: Mus musculus; assay: Tested for percent median survival time of drug-treated mice over that of untreated control mice at dose of 40 mg/kg; how it was run: as §1
[10] = system: Mus musculus; assay: Compound was tested for percent median survival time of drug-treated mice over that of untreated control mice at dose of 80 mg/kg; how it was run: as §1
[11] = system: Mus musculus; assay: Compound was tested for percent median survival time of drug-treated mice over that of untreated control mice at dose of 60 mg/kg; how it was run: as §1
[12] = system: Mus musculus; assay: Compound was tested for percent median survival time of drug-treated mice over that of untreated control mice at dose of 70 mg/kg; how it was run: as §1
[13] = system: Mus musculus; assay: Compound was tested for percent median survival time of drug-treated mice over that of untreated control mice at dose of 150 mg/kg; how it was run: as §1
[14] = system: Mus musculus; assay: Compound was tested for percent median survival time of drug-treated mice over that of untreated control mice at dose of 160 mg/kg; how it was run: as §1
[15] = system: Mus musculus; assay: Compound was tested for percent median survival time of drug-treated mice over that of untreated control mice at dose of 120 mg/kg; how it was run: as §1
[16] = system: Mus musculus; assay: Compound was tested for percent median survival time of drug-treated mice over that of untreated control mice at dose of 180 mg/kg; how it was run: as §1
[17] = system: Mus musculus; assay: Compound was tested for percent median survival time of drug-treated mice over that of untreated control mice at dose of 100 mg/kg; how it was run: as §1
[18] = system: Mus musculus; assay: Compound was tested for percent median survival time of drug-treated mice over that of untreated control mice at dose of 140 mg/kg; how it was run: as §1

Compound	ID50 [1] [M l-1]	LAD [2] [M l-1]	LD50 [3] [mg/kg]	also measured
CNP1(NC)=NP(NC)(NC)=NP(NC)(N2CC2)=NP(NC)(NC)=N1 (centres undefined)	5.69e-05	0.00015		
CN(C)P1(N(C)C)=N[P@](N(C)C)(N2CC2)=N[P@](N(C)C)(N2CC2)=N1	7.3e-06	5e-07		
CN(C)P1(N(C)C)=N[P@@](N(C)C)(N2CC2)=N[P@](N(C)C)(N2CC2)=N1	2.9e-06	5e-07		
CNP1(NC)=NP(NC)(NC)=NP(N2CC2)(N2CC2)=N1	2.78e-05	8e-06	600	T/C [4]: 188%; T/C [5]: 163%; T/C [6]: 150%
CN(C)P1(N(C)C)=NP(N(C)C)(N(C)C)=NP(N(C)C)(N2CC2)=N1 (centres undefined)	>0.00025	>0.0003		
C1CCN(P2(N3CCCCC3)=NP(N3CC3)(N3CC3)=NP(N3CC3)(N3CC3)=N2)CC1	3.6e-06		250	T/C [7]: 156%
CN(C)P1(N(C)C)=NP(N(C)C)(N(C)C)=NP(N(C)C)(N2CC2)=NP(N(C)C)(N(C)C)=N1 (centres undefined)	1.21e-05	6.4e-05		
CNP1(N2CC2)=NP(N2CC2)(N2CC2)=NP(N2CC2)(N2CC2)=N1 (centres undefined)	1.2e-06		45	T/C [8]: 188%; T/C [9]: 188%
CN(C)P1(N(C)C)=NP(N(C)C)(N(C)C)=NP(N2CC2)(N2CC2)=NP(N(C)C)(N(C)C)=N1	1.19e-05	2e-06		
CNP1(NC)=N[P@](NC)(N2CC2)=N[P@](NC)(N2CC2)=N1	5e-06	1e-06	70	T/C [10]: 175%; T/C [9]: 250%; T/C [11]: 275%
CN(C)P1(N(C)C)=N[P@](N(C)C)(N2CC2)=NP(N(C)C)(N(C)C)=N[P@](N(C)C)(N2CC2)=N1	5.5e-06	4e-06		
CN[P@@]1(N)=NP(N2CC2)(N2CC2)=N[P@](N)(NC)=N1	5.05e-05	8e-06		
C1CCN(P2(N3CC3)=NP(N3CC3)(N3CC3)=NP(N3CC3)(N3CC3)=N2)CC1 (centres undefined)	1.5e-06		80	T/C [11]: 175%; T/C [12]: 213%
CNP1(NC)=N[P@@](NC)(N2CC2)=NP(NC)(NC)=N[P@@](NC)(N2CC2)=N1	4.6e-06	5e-07	200	T/C [7]: 213%; T/C [13]: 200%
CN(C)P1(N(C)C)=N[P@](N(C)C)(N2CC2)=NP(N(C)C)(N(C)C)=N[P@@](N(C)C)(N2CC2)=N1	7.5e-06	1e-06	150	T/C [14]: <100%; T/C [15]: 125%
C1CCN(P2(N3CCCC3)=N[P@](N3CCCC3)(N3CC3)=N[P@](N3CCCC3)(N3CC3)=N2)C1	6.7e-06	1e-06		
C1CN([P@@]2(N3CC3)=NP(N3CC3)(N3CC3)=N[P@@](N3CCOCC3)(N3CC3)=N2)CCO1	4.7e-06		250	T/C [14]: 213%; T/C [7]: 200%
C1CCN(P2(N3CCCC3)=NP(N3CCCC3)(N3CCCC3)=NP(N3CCCC3)(N3CC3)=N2)C1 (centres undefined)	4.43e-05	1.2e-05		
CNP1(NC)=N[P@](NC)(N2CC2)=NP(NC)(NC)=N[P@@](NC)(N2CC2)=N1	4.6e-06	5e-07	200	T/C [16]: 311%; T/C [17]: 244%; T/C [12]: 289%; T/C [18]: 333%
